# Laboratory results reported in the RNAGym collection of RNA variant scans (doi:10.1126/science.aae0568).
# Fewer inactive variants are shown than the library holds.
# B1: tRNA (parent)
# chain: GUUCCGUUGGCGUAAUGGUAACGCGUCUCCCUCCUAAGGAGAAGACUGCGGGUUCGAGUCCCGUACGGAACG
# Variants of: B1
# Assay: yeast fitness relative to wild type (ratio to wild type); higher = fitter; tRNA-Arg(CCU), competitive growth, 37 C, YPD
# In short: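 Gene amplicons from the start population and from each of six end populations were read by 100-nucleotide paired-end sequencing. Those end populations came from pooled Saccharomyces cerevisiae strains carrying tRNA-Arg(CCU) gene variants at the native locus, competed in YPD at 37°C for 24 hours. Fitness relative to wild type was worked out from changes in genotype frequencies. Genotypes needed ≥ 100 starting reads, and estimates < 0.5 were set to 0.5.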
row,Variant,yeast fitness
1,G6C C30U C46A G67C,≤ 0.5
2,G6C C11A C34G A65G,≤ 0.5
3,G6C A37U A43U,0.525
4,G6C A40U G56A,≤ 0.5
5,G6C C66A,0.927
6,G6C C66U,1.01
7,G6C G25A C27G A57U,≤ 0.5
8,G6C G41C A45G G63A C66G G67C,≤ 0.5
9,G6C G44C G67U,0.501
10,G6C G48C A65U A70U,≤ 0.5
11,G6C G41C C49G U59G G63A C66U,0.54
12,G6C A42G,0.815
13,G6C G18C C22U C34G A36U A57C C66U,≤ 0.5
14,G6C G10A C27A,0.586
15,G6A U47G U54C,≤ 0.5
16,G6C G41C C49G,0.544
17,G6C C31U U35A C46G G48A C49U,≤ 0.5
18,G6C C55U,0.873
19,G6C A43U C61G C62A,0.618
20,G6C A15G U54G C55U,≤ 0.5
21,G6C A14C G44C C62G,≤ 0.5
22,G6A U19G A43U A65G G68A,≤ 0.5
23,G6C G9A A21U U28G C34U,≤ 0.5
24,G6C G23A,0.893

row,Variant,yeast fitness
1,G6C G12A A21G,0.552
2,G6C C24G,0.686
3,G6C C24A,0.525
4,G6C C22A C31G A42G A65C,≤ 0.5
5,G6C A20U A36C A40G A43U A57C,≤ 0.5
6,G6C A21U U26C,≤ 0.5
7,G6C C33G A36C,≤ 0.5
8,G6C C11U U19C C22A U35C A69U,≤ 0.5
9,G6C C22U C24G C27U C29A C30U C31G,≤ 0.5
10,G6C A37U C49U G56A A69U,≤ 0.5
11,G6C A40U,0.803
12,G6C A15G G51A,≤ 0.5
13,G6C C11G A15C G25C C27G C30G G38C,0.61
14,G6C C11G A15C G25C C27G C30G G38C C61G U64G,≤ 0.5
15,G6C C30A C34A A43C C62U,≤ 0.5
16,G6A U47C,0.878
17,G6A U47A,0.692
18,G6A U19C C24U,0.744
19,G6C G18A G23A C30U C33U A65G,0.536
20,G6C C29A A40G G51C,0.657
21,G6C A45U G50A,0.658
22,G6C A15G A21G G25A A40C C61A A65U,≤ 0.5
23,G6C G12A G51A,0.538
24,G6C A40G C61A,≤ 0.5

row,Variant,yeast fitness
1,G6C C22U A65G C66G G68C,≤ 0.5
2,G6A U59C C62U,0.543
3,G6C C33G A40U C46U C49G A65G,0.624
4,G6C G18C C22U C34G A36U G56C G63A,≤ 0.5
5,G6C G25C C29G G52A A69U,0.527
6,G6C C11G A15C G25C C27G C30G G38C A70C,≤ 0.5
7,G6C G12A A21G C66U,≤ 0.5
8,G6C G17A C30U A42C A43G,≤ 0.5
9,G6C A43G C49U C60A C62A,0.691
10,G6C G48A,1.01
11,G6C C29U C31U U54G A65U G67A,≤ 0.5
12,G6C C22U,0.706
13,G6C G17C U32G A40C G67A,0.603
14,G6C A15C,0.689
15,G6C C11G A20G G48C A57G U59A C60A,≤ 0.5
16,G6C C11G G41A A42C G50C A70G,≤ 0.5
17,G6C C33A G56A U59A,≤ 0.5
18,G6C A37C G51A U53C,≤ 0.5
19,G6C G18C A21G A40U C49U C61U A70G,0.564
20,G6C C31A C33U C62U,≤ 0.5
21,G6C A14C U54C A65U,0.637
22,G6C A14G U35G G51A,≤ 0.5
23,G6C A45C C55U A69C,≤ 0.5
24,G6C G10C C11U G23A C24G C46G,≤ 0.5

row,Variant,yeast fitness
1,G6C C22A C31G A70C,≤ 0.5
2,G6C C66A A70U,0.538
3,G6C C29U C34U,0.561
4,G6C A14C A21C A42G A70G,≤ 0.5
5,G6C C31A G38A A65G,≤ 0.5
6,G6A U26C,0.842
7,G6C G10A C27A C49U C66U,≤ 0.5
8,G6C G10A A14C U16A C27U C33U,≤ 0.5
9,G6C C22A C34A A70C,0.525
10,G6C A45C G48A G51C,≤ 0.5
11,G6C C27A G44A,0.629
12,G6C G12C U47A,≤ 0.5
13,G6C C30U,0.784
14,G6C C30A,0.763
15,G6C G38C,0.693
16,G6C G18C C22U C34G A36U C49A A57C C66U,≤ 0.5
17,G6C A15C A21C C34U A37U G56C U59G,≤ 0.5
18,G6C C11U C31G A36G G48C G67C,≤ 0.5
19,G6C C11U U19C G44C G68A,≤ 0.5
20,G6C G17A A36C C62G,0.536
21,G6C C22G U64A,≤ 0.5
22,G6C A57U C62U,≤ 0.5
23,G6C A15G C24U C60A,0.554
24,G6C G17C C31G A36G U59C,0.599

row,Variant,yeast fitness
1,G6A U16C C34G G51A,≤ 0.5
2,G6A U64C,0.874
3,G6C G10C A40G A42U,≤ 0.5
4,G6C C29G C66U,0.565
5,G6C C27U G56A C61U,≤ 0.5
6,G6C C46G U54C,≤ 0.5
7,G6C C11G A14U C22U G44A C55A,≤ 0.5
8,G6C A15C C31U,≤ 0.5
9,G6A U32C G44A C46A G52A C66U,0.567
10,G6C A45C C46G C55U,≤ 0.5
11,G6C A43G,0.851
12,G6C A14C C29U C34G C46U A57G C66A G68C,≤ 0.5
13,G6C G10A G17A A36U G51C A69C,≤ 0.5
14,G6C A37U,0.677
15,G6C A37G,0.728
16,G6C G17A C24A U32C,≤ 0.5
17,G6C C46A,0.951
18,G6C C46G,0.823
19,G6C C11G C61U A70U,≤ 0.5
20,G6C G10A U16G C24U G50C C55U,≤ 0.5
21,G6C C22A U28A G51U U53G,≤ 0.5
22,G6C A14G A20C U64A G67A,0.562
23,G6C C11G G48C A57G U59A C60A,≤ 0.5
24,G6C A37G G68C,0.536

row,Variant,yeast fitness
1,G6C G18A G51C A65C,≤ 0.5
2,G6C A42C A65G C66G,0.532
3,G6C G10C C29U C30G A45U,≤ 0.5
4,G6C C22A C46A C61G A69G,≤ 0.5
5,G6C G9A,1.03
6,G6C C24G C30G,≤ 0.5
7,G6A U16G A37C A57C C60A,≤ 0.5
8,G6C C34G G38A,≤ 0.5
9,G6C C31G C33G U47C G51A,≤ 0.5
10,G6C C34G A45U G68C,≤ 0.5
11,G6C A14G A20C G52A U64A G67A,≤ 0.5
12,G6C A21C C22G,≤ 0.5
13,G6C A20C A40G A42U G58A G63A G67A,0.519
14,G6C C11A C34G C66A,≤ 0.5
15,G6A U26C A69U,0.664
16,G6A U32G U35G,≤ 0.5
17,G6C G38C G68A A70U,≤ 0.5
18,G6C G17A A36U G58C,≤ 0.5
19,G6C G44C,0.853
20,G6C A20C C66G A70U,0.577
21,G6C G12A U47A G51C A65G,≤ 0.5
22,G6C G12A G58C C61U A69C,≤ 0.5
23,G6C C24G A57U,≤ 0.5
24,G6C G12A A37C G51A U53C C62A,≤ 0.5

row,Variant,yeast fitness
1,G6C C24A C34U C49G G52C C55U C62G,≤ 0.5
2,G6C A42C C62G,≤ 0.5
3,G6A U35G C55A,0.643
4,G6C A14C,0.596
5,G6C A14G,1
6,G6C A14U,0.607
7,G6C A20U C30G A65G A70U,0.53
8,G6C C33G G41C G56C G58A G63C A65U,≤ 0.5
9,G6C A15U G23C C31G G41C G48C G67C,≤ 0.5
10,G6C C11A C22A C29G,≤ 0.5
11,G6C C33G A36C C49A G56A C60G A70U,≤ 0.5
12,G6C C22A C31G G51A C66U,≤ 0.5
13,G6C C29G,0.723
14,G6C G17A C24A U32C A45C C60A A69U,≤ 0.5
15,G6C C33G C34U C49U U64A,≤ 0.5
16,G6A U26A G48C,0.557
17,G6C A20U,0.812
18,G6A U19G U53C,≤ 0.5
19,G6C G41A A45C A57C,≤ 0.5
20,G6C C11U,0.872
21,G6C C11A,0.659
22,G6C C33G A36U G38C A65G,≤ 0.5
23,G6C C29U G44A A65G,≤ 0.5
